pIC50: −log10 of the molar value.
Columns and labels:
[1] = tested on: NCI-H23; experiment: Growth inhibition of human NCI-H23 cells after 48 hrs by sulforhodamine B assay; assay type: functional; settings: NCI-H23, 48 h
Procedure, shortened: (§1)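 NCI screen panel. Five 10-fold concentrations from 10^-4 to 10^-8 M. Exposure for the last 48 h of a 72 h incubation. Growth estimated by sulforhodamine B protein assay. GI50 is the concentration giving 50% growth inhibition. Where that level was not reached or was exceeded, the value is given as above or below the highest or lowest concentration tested.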

[2] = tested on: DU-145; experiment: Growth inhibition of human DU145 cells after 48 hrs by sulforhodamine B assay; assay type: functional; settings: DU-145, 48 h; procedure, shortened: as §1
[3] = tested on: UACC-257; experiment: Growth inhibition of human UACC257 cells after 48 hrs by sulforhodamine B assay; assay type: functional; settings: UACC-257, 48 h
Procedure, shortened: (§2)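 NCI in vitro panel screen. Compounds tested at five 10-fold dilutions, 10^-4 to 10^-8 M. Cells in 96-well plates were exposed for the last 48 h of a 72 h incubation. Viability/growth was read by sulforhodamine B protein assay. GI50 is the concentration giving 50% growth inhibition. Values beyond the tested range are reported as greater or less than the maximum or minimum concentration.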

[4] = tested on: SNB-75; experiment: Growth inhibition of human SNB75 cells after 48 hrs by sulforhodamine B assay; assay type: functional; settings: SNB-75, 48 h; procedure, shortened: as §2
[5] = tested on: KM12; experiment: Growth inhibition of human KM12 cells after 48 hrs by sulforhodamine B assay; assay type: functional; settings: KM12, 48 h; procedure, shortened: as §1
[6] = tested on: MOLT-4; experiment: Growth inhibition of human MOLT4 cells after 48 hrs by sulforhodamine B assay; assay type: functional; settings: MOLT-4, 48 h; procedure, shortened: as §1
[7] = tested on: BT-549; experiment: Growth inhibition of human BT549 cells after 48 hrs by sulforhodamine B assay; assay type: functional; settings: BT-549, 48 h; procedure, shortened: as §1
[8] = tested on: T47D; experiment: Growth inhibition of human T47D cells after 48 hrs by sulforhodamine B assay; assay type: functional; procedure, shortened: as §2
[9] = tested on: MDA-MB-231; experiment: Growth inhibition of human MDA-MB-231 cells after 48 hrs by sulforhodamine B assay; assay type: functional; settings: MDA-MB-231, 48 h; procedure, shortened: as §1
[10] = tested on: LOX IMVI; experiment: Growth inhibition of human LOXIMVI cells after 48 hrs by sulforhodamine B assay; assay type: functional; procedure, shortened: as §1
[11] = tested on: SK-OV-3; experiment: Growth inhibition of human SKOV3 cells after 48 hrs by sulforhodamine B assay; assay type: functional; settings: SK-OV-3, 48 h; procedure, shortened: as §1
[12] = tested on: Malme-3M; experiment: Growth inhibition of human MALME-3M cells after 48 hrs by sulforhodamine B assay; assay type: functional; procedure, shortened: as §1
[13] = tested on: UO-31; experiment: Growth inhibition of human UO31 cells after 48 hrs by sulforhodamine B assay; assay type: functional; settings: UO-31, 48 h; procedure, shortened: as §2
[14] = tested on: HCT-116; experiment: Growth inhibition of human HCT116 cells after 48 hrs by sulforhodamine B assay; assay type: functional; settings: HCT-116, 48 h; procedure, shortened: as §1
[15] = tested on: A549; experiment: Growth inhibition of human A549 cells after 48 hrs by sulforhodamine B assay; assay type: functional; settings: A549, 48 h; procedure, shortened: as §1
[16] = tested on: SK-MEL-5; experiment: Growth inhibition of human SK-MEL-5 cells after 48 hrs by sulforhodamine B assay; assay type: functional; settings: SK-MEL-5, 48 h; procedure, shortened: as §1
[17] = tested on: HT-29; experiment: Growth inhibition of human HT-29 cells after 48 hrs by sulforhodamine B assay; assay type: functional; settings: HT-29, 48 h; procedure, shortened: as §1
[18] = tested on: HL-60(TB); experiment: Growth inhibition of human HL-60(TB) cells after 48 hrs by sulforhodamine B assay; assay type: functional; settings: HL-60, 48 h
Procedure, shortened: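 NCI 60-cell-line screen protocol: cells exposed to compound at five 10-fold dilutions from 10^-4 to 10^-8 M for the last 48 h of a 72 h incubation. Sulforhodamine B protein assay estimated viability/growth. GI50 (50% growth inhibition) derived; where not reached or exceeded, reported as greater or less than the highest or lowest concentration tested.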

[19] = Growth inhibition of human […] cells after 48 hrs by sulforhodamine B assay; assay type: functional; procedure, shortened: as §1
[20] = tested on: OVCAR-4; experiment: Growth inhibition of human OVCAR4 cells after 48 hrs by sulforhodamine B assay; assay type: functional; settings: OVCAR-4, 48 h; procedure, shortened: as §1
[21] = tested on: IGROV-1; experiment: Growth inhibition of human IGROV1 cells after 48 hrs by sulforhodamine B assay; assay type: functional; settings: IGROV-1, 48 h; procedure, shortened: as §1
[22] = tested on: NCI-H322M; experiment: Growth inhibition of human NCI-H322M cells after 48 hrs by sulforhodamine B assay; assay type: functional; procedure, shortened: as §1
[23] = tested on: K562; experiment: Growth inhibition of human K562 cells after 48 hrs by sulforhodamine B assay; assay type: functional; settings: K562, 48 h; procedure, shortened: as §1
[24] = tested on: SN12C; experiment: Growth inhibition of human SN12C cells after 48 hrs by sulforhodamine B assay; assay type: functional; procedure, shortened: as §2
[25] = tested on: NCI-H460; experiment: Growth inhibition of human NCI-H460 cells after 48 hrs by sulforhodamine B assay; assay type: functional; settings: NCI-H460, 48 h; procedure, shortened: as §1
[26] = tested on: 786-0; experiment: Growth inhibition of human 786-0 cells after 48 hrs by sulforhodamine B assay; assay type: functional; settings: 786-0, 48 h; procedure, shortened: as §1
[27] = tested on: UACC-62; experiment: Growth inhibition of human UACC62 cells after 48 hrs by sulforhodamine B assay; assay type: functional; settings: UACC-62, 48 h; procedure, shortened: as §2
[28] = tested on: PC-3; experiment: Growth inhibition of human PC3 cells after 48 hrs by sulforhodamine B assay; assay type: functional; settings: PC-3, 48 h; procedure, shortened: as §1
[29] = tested on: MDA-MB-435; experiment: Growth inhibition of human MDA-MB-435 cells after 48 hrs by sulforhodamine B assay; assay type: functional; settings: MDA-MB-435, 48 h; procedure, shortened: as §1
[30] = tested on: HOP-62; experiment: Growth inhibition of human HOP62 cells after 48 hrs by sulforhodamine B assay; assay type: functional; settings: HOP-62, 48 h; procedure, shortened: as §1
[31] = tested on: HCT-15; experiment: Growth inhibition of human HCT15 cells after 48 hrs by sulforhodamine B assay; assay type: functional; settings: HCT-15, 48 h; procedure, shortened: as §1
[32] = tested on: OVCAR-8; experiment: Growth inhibition of human OVCAR8 cells after 48 hrs by sulforhodamine B assay; assay type: functional; settings: OVCAR-8, 48 h; procedure, shortened: as §1
[33] = tested on: OVCAR-3; experiment: Growth inhibition of human OVCAR-3 cells after 48 hrs by sulforhodamine B assay; assay type: functional; settings: OVCAR-3, 48 h; procedure, shortened: as §1
[34] = tested on: SNB-19; experiment: Growth inhibition of human SNB19 cells after 48 hrs by sulforhodamine B assay; assay type: functional; settings: SNB-19, 48 h; procedure, shortened: as §2
[35] = tested on: RXF 393; experiment: Growth inhibition of human RXF393 cells after 48 hrs by sulforhodamine B assay; assay type: functional; settings: RXF 393, 48 h; procedure, shortened: as §1
[36] = tested on: SK-MEL-2; experiment: Growth inhibition of human SK-MEL-2 cells after 48 hrs by sulforhodamine B assay; assay type: functional; settings: SK-MEL-2, 48 h; procedure, shortened: as §1
[37] = tested on: M14; experiment: Growth inhibition of human M14 cells after 48 hrs by sulforhodamine B assay; assay type: functional; settings: M14, 48 h; procedure, shortened: as §1
[38] = tested on: COLO 205; experiment: Growth inhibition of human COLO205 cells after 48 hrs by sulforhodamine B assay; assay type: functional; settings: COLO 205, 48 h; procedure, shortened: as §1
[39] = tested on: SF-268; experiment: Growth inhibition of human SF268 cells after 48 hrs by sulforhodamine B assay; assay type: functional; settings: SF-268, 48 h; procedure, shortened: as §1
[40] = tested on: SR; experiment: Growth inhibition of human SR cells after 48 hrs by sulforhodamine B assay; assay type: functional; procedure, shortened: as §2
[41] = tested on: U-251; experiment: Growth inhibition of human U251 cells after 48 hrs by sulforhodamine B assay; assay type: functional; settings: U-251, 48 h; procedure, shortened: as §2
[42] = tested on: EKVX; experiment: Growth inhibition of human EKVX cells after 48 hrs by sulforhodamine B assay; assay type: functional; procedure, shortened: as §1
[43] = tested on: NCI/ADR-RES; experiment: Growth inhibition of human NCI/ADR-RES cells after 48 hrs by sulforhodamine B assay; assay type: functional; procedure, shortened: as §1
[44] = tested on: CAKI-1; experiment: Growth inhibition of human Caki1 cells after 48 hrs by sulforhodamine B assay; assay type: functional; settings: CAKI-1, 48 h; procedure, shortened: as §1
[45] = tested on: HOP-92; experiment: Growth inhibition of human HOP92 cells after 48 hrs by sulforhodamine B assay; assay type: functional; settings: HOP-92, 48 h; procedure, shortened: as §1
[46] = tested on: ACHN; experiment: Growth inhibition of human ACHN cells after 48 hrs by sulforhodamine B assay; assay type: functional; procedure, shortened: as §1
[47] = tested on: MT4; experiment: Antiproliferative activity against human MT4 cells assessed as reduction of growth by MTT assay; assay type: functional, cell-based
Procedure, shortened: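 MT-4 lymphoblastoid T cells (ATCC) in RPMI 1640 with 10% FCS, penicillin/streptomycin, checked for mycoplasma. 1 × 10⁴ mock-infected cells per well with serial dilutions from a 100 mM DMSO stock. Incubated 4 days at 37 °C, viable cells counted by MTT. IC50 versus untreated controls by linear regression. Mean of three separate experiments.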

[48] = tested on: SF-295; experiment: Growth inhibition of human SF295 cells after 48 hrs by sulforhodamine B assay; assay type: functional; settings: SF-295, 48 h; procedure, shortened: as §1
[49] = tested on: SW-620; experiment: Growth inhibition of human SW620 cells after 48 hrs by sulforhodamine B assay; assay type: functional; settings: SW-620, 48 h; procedure, shortened: as §2
[50] = tested on: SK-MEL-28; experiment: Growth inhibition of human SK-MEL-28 cells after 48 hrs by sulforhodamine B assay; assay type: functional; settings: SK-MEL-28, 48 h; procedure, shortened: as §1
[51] = tested on: TK-10; experiment: Growth inhibition of human TK10 cells after 48 hrs by sulforhodamine B assay; assay type: functional; settings: TK-10, 48 h; procedure, shortened: as §2

COC(=O)/C(C#N)=C/N1CCN(C(=O)c2ccco2)C1=S
GI50 [1]: 13.2 µM | GI50 [2]: 3.5 µM | GI50 [3]: 5.9 µM | GI50 [4]: 15.5 µM | GI50 [5]: 3.3 µM | GI50 [6]: 7.4 µM | GI50 [7]: 4.2 µM | GI50 [8]: 4.6 µM | GI50 [9]: 4.2 µM | GI50 [10]: 2.4 µM | GI50 [11]: 28.2 µM | GI50 [12]: 32.7 µM | GI50 [13]: 5.2 µM | GI50 [14]: 4 µM | GI50 [15]: 14.6 µM | GI50 [16]: 14.8 µM | GI50 [17]: 12.2 µM | GI50 [18]: 6.9 µM | GI50 [19]: 3.3 µM | GI50 [20]: 23.3 µM | GI50 [21]: 6.2 µM | GI50 [22]: 14 µM | GI50 [23]: 3.7 µM | GI50 [24]: 3.7 µM | GI50 [25]: 2.5 µM | GI50 [26]: 6.3 µM | GI50 [27]: 10.8 µM | GI50 [28]: 6.8 µM | GI50 [29]: 6.8 µM | GI50 [30]: 22.3 µM | GI50 [31]: 3 µM | GI50 [32]: 15.5 µM | GI50 [33]: 4.9 µM | GI50 [34]: 54.9 µM | GI50 [35]: 3.1 µM | GI50 [36]: 2.9 µM | GI50 [37]: 6.4 µM | GI50 [38]: 31.7 µM | GI50 [39]: 4.8 µM | GI50 [40]: 2.1 µM | GI50 [41]: 6.8 µM | GI50 [42]: 10.2 µM | GI50 [43]: 24 µM | GI50 [44]: 3.4 µM | GI50 [45]: 14 µM | GI50 [46]: 4.8 µM | pIC50 [47]: 5.30 | GI50 [48]: 26 µM | GI50 [49]: 5.2 µM | GI50 [50]: 13 µM | GI50 [51]: 3.6 µM
